ChEMBL document CHEMBL2331391, “Peroxisome proliferator-activated receptor-γ mediates the anti-inflammatory effect of 3-hydroxy-4-pyridinecarboxylic acid derivatives: synthesis and biological evaluation” (Eur J Med Chem, 2013)
Values belong to the compound of their own block, whether it stands above or below them. Active and inactive are the calls of the source. The calls are words filed in the database; no cut-off is given here.

Tests used:
[1] = Cytotoxicity against human macrophages at 10 '4 uM after 72 hrs by MTT assay; format: cell-based; conditions: macrophage
[2] = test system: Macrophage; assay: Antiinflammatory activity in human macrophages assessed as inhibition of LPS-induced IL-1beta release at 10 uM preincubated for 30 mins before LPS-challenge measured after 24 hrs post challenge by ELISA; format: functional, cell-based
Procedure, shortened: (§1)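 Human blood PBMC-derived macrophages were used after 10 days of culture. Purity >95% (esterase, CD14, morphology). Cells were pretreated 30 min at 37 °C with compound, then given 100 ng/mL LPS (S. enteritidis) for 24 h. TNFα, IL-1β and IL-8 in conditioned medium were measured by ELISA. Working solutions were endotoxin-tested by LAL (<3 pg/mL).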

[3] = Cytotoxicity against human macrophages up to 100 uM after 72 hrs by MTT assay; format: cell-based; conditions: macrophage
[4] = test system: Macrophage; assay: Antiinflammatory activity in human macrophages assessed as inhibition of LPS-induced IL-8 release at 10 uM preincubated for 30 mins before LPS-challenge measured after 24 hrs post challenge by ELISA; format: functional, cell-based; procedure, shortened: as §1
[5] = Cytotoxicity against human macrophages at 10 '5 uM after 72 hrs by MTT assay; format: cell-based; conditions: macrophage
[6] = test system: Macrophage; assay: Antiinflammatory activity in human macrophages assessed as inhibition of LPS-induced TNFalpha release at 10 uM preincubated for 30 mins before LPS-challenge measured after 24 hrs post challenge by ELISA; format: functional, cell-based; procedure, shortened: as §1
[7] = Antiinflammatory activity in human macrophages assessed as inhibition of LPS-induced TNFalpha release at 5 uM preincubated for 30 mins before LPS-challenge measured after 24 hrs post challenge by ELISA (reference value: 1682 +/-190 ng/ml); format: functional, Macrophage; procedure, shortened: as §1
[8] = Antiinflammatory activity in human macrophages assessed as inhibition of LPS-induced TNFalpha release at 10 '-3 uM preincubated for 30 mins before LPS-challenge measured after 24 hrs post challenge by ELISA (reference value: 1682 +/-190 ng/ml); format: functional, Macrophage; procedure, shortened: as §1
[9] = Antiinflammatory activity in human macrophages assessed as inhibition of LPS-induced IL8 release at 10 '-3 uM preincubated for 30 mins before LPS-challenge measured after 24 hrs post challenge by ELISA (reference value: 7.86 +/-0.17 ng/ml); format: functional, Macrophage; procedure, shortened: as §1
[10] = Antiinflammatory activity in human macrophages assessed as inhibition of LPS-induced IL8 release at 100 uM preincubated for 30 mins before LPS-challenge measured after 24 hrs post challenge by ELISA (reference value: 7.86 +/-0.17 ng/ml); format: functional, Macrophage; procedure, shortened: as §1
[11] = Antiinflammatory activity in human macrophages assessed as inhibition of LPS-induced TNFalpha release at 10 '-2 uM preincubated for 30 mins before LPS-challenge measured after 24 hrs post challenge by ELISA (reference value: 1682 +/-190 ng/ml); format: functional, Macrophage; procedure, shortened: as §1
[12] = Antiinflammatory activity in human macrophages assessed as inhibition of LPS-induced IL8 release at 10 uM preincubated for 30 mins before LPS-challenge measured after 24 hrs post challenge by ELISA (reference value: 7.86 +/-0.17 ng/ml); format: functional, Macrophage; procedure, shortened: as §1
[13] = Antiinflammatory activity in human macrophages assessed as inhibition of LPS-induced TNFalpha release at 1 uM preincubated for 30 mins before LPS-challenge measured after 24 hrs post challenge by ELISA (reference value: 1682 +/-190 ng/ml); format: functional, Macrophage; procedure, shortened: as §1
[14] = Antiinflammatory activity in human macrophages assessed as inhibition of LPS-induced IL8 release at 10 '-2 uM preincubated for 30 mins before LPS-challenge measured after 24 hrs post challenge by ELISA (reference value: 7.86 +/-0.17 ng/ml); format: functional, Macrophage; procedure, shortened: as §1
[15] = Antiinflammatory activity in human macrophages assessed as inhibition of LPS-induced TNFalpha release at 10 uM preincubated for 30 mins before LPS-challenge measured after 24 hrs post challenge by ELISA (reference value: 1682 +/-190 ng/ml); format: functional, Macrophage; procedure, shortened: as §1
[16] = Antiinflammatory activity in human macrophages assessed as inhibition of LPS-induced IL8 release at 5 uM preincubated for 30 mins before LPS-challenge measured after 24 hrs post challenge by ELISA (reference value: 7.86 +/-0.17 ng/ml); format: functional, Macrophage; procedure, shortened: as §1
[17] = Antiinflammatory activity in human macrophages assessed as inhibition of LPS-induced IL8 release at 1 uM preincubated for 30 mins before LPS-challenge measured after 24 hrs post challenge by ELISA (reference value: 7.86 +/-0.17 ng/ml); format: functional, Macrophage; procedure, shortened: as §1
[18] = Antiinflammatory activity in human macrophages assessed as inhibition of LPS-induced TNFalpha release at 100 uM preincubated for 30 mins before LPS-challenge measured after 24 hrs post challenge by ELISA (reference value: 1682 +/-190 ng/ml); format: functional, Macrophage; procedure, shortened: as §1
[19] = test system: Macrophage; assay: Increase in PPAR-gamma mRNA transcript level in human macrophages at 10 uM by quantitative PCR analysis; format: functional, cell-based
[20] = target: T1, Peroxisome proliferator-activated receptor gamma (Mus musculus) (UniProt P37238); assay: Induction of PPAR-gamma promoter activity in LPS-stimulated mouse CMT93 cells at 10 uM preincubated for 30 mins before LPS-challenge measured after 6 hrs post challenge by luciferase reporter gene assay; format: cell-based
T1 sequence (whole entry): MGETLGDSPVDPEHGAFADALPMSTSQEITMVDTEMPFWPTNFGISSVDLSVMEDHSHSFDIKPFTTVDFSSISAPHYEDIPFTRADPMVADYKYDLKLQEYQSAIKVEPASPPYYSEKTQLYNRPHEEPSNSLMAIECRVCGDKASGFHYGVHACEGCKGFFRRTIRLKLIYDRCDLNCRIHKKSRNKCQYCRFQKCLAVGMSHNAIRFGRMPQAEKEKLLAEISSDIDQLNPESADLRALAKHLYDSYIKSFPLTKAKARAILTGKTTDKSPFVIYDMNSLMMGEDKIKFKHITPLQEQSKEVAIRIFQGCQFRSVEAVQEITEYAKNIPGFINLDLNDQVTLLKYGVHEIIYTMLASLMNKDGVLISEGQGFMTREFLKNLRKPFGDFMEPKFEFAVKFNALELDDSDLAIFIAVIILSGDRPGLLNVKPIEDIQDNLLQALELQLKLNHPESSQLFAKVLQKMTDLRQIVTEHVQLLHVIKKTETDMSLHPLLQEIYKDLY
Procedure, shortened: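 CMT-93 cells (1×10⁵/well) were transfected with an NF-κB or PPRE luciferase reporter plus CMV-β-Gal. At 24 h they were treated with compound for 30 min, then with 100 ng/mL LPS for 6 h. Cells were lysed in Tris/EDTA/DTT/Triton buffer and supernatant luciferase was read by luminometer. Results are fold over untreated cells.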

[21] = test system: Mus musculus; assay: Antiinflammatory activity in DSS-induced C57Bl/6 mouse colitis model assessed as inhibition IL-1beta level in colonic homogenate at 400 mg/kg/day administered intragastrically for 7 days; format: functional, organism-based
Procedure, shortened: (§2)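 Male C57Bl/6J mice, 8–10 per group, dosed intragastrically daily for 7 days at 400 mg/kg/day (vehicle 100 µL). From day 2, drinking water carried 3.5% w/vol DSS. Killed 5 days after colitis induction. Full-thickness proximal colon homogenised for MPO activity and IL-1β protein.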

[22] = test system: Macrophage; assay: Increase in PPAR-gamma mRNA transcript level in human macrophages at 30 mM by quantitative PCR analysis; format: functional, cell-based
[23] = test system: Mus musculus; assay: Antiinflammatory activity in DSS-induced C57Bl/6 mouse colitis model assessed as inhibition MPO activity in colonic homogenate at 400 mg/kg/day administered intragastrically for 7 days; format: functional; procedure, shortened: as §2

SMILES: Cc1nccc(C(=O)O)c1O
Activity [1]: Toxic
inhibition [2]: inactive
Activity [3]: Non-toxic
inhibition [4]: inactive
Activity [5]: Toxic
inhibition [6]: inactive

SMILES: Cc1c(O)c(C(=O)O)cc[n+]1C.[Cl-]
Activity [7]: 1394 ng/mL
Activity [8]: 1626 ng/mL
Activity [9]: 7.45 ng/mL
Activity [10]: 4.03 ng/mL
inhibition [2]: Active
Activity [11]: 1418 ng/mL
Activity [12]: 6.4 ng/mL
inhibition [4]: Active
Activity [13]: 1368 ng/mL
Activity [14]: 7.23 ng/mL
Activity [15]: 1404 ng/mL
Activity [16]: 7.34 ng/mL
Activity [17]: 7.04 ng/mL
Activity [18]: 901 ng/mL
inhibition [6]: Active

SMILES: CCc1nccc(C(=O)O)c1O
inhibition [2]: inactive
inhibition [4]: inactive
inhibition [6]: inactive

SMILES: CC(=O)Oc1ccccc1C(=O)O
inhibition [2]: Active
inhibition [4]: Active
inhibition [6]: Active

Activity [20]: Active
SMILES: CN(CCOc1ccc(CC2SC(=O)NC2=O)cc1)c1ccccn1 (configuration not stated)
Activity [19]: Active

SMILES: Nc1ccc(O)c(C(=O)O)c1
inhibition [21]: inactive
Activity [22]: Active
inhibition [23]: Active
